# Activity calls are given as the source filed them. The calls are words filed in the database; no cut-off is given here.
# Experiments:
# [1] = tested on: Trypanosoma cruzi; assay: Antitrypanosomal activity against Trypanosoma cruzi Tulahuen strain C2C4 amastigotes infected in […] cells assessed as reduction in parasite growth incubated for 48 hrs by chlorophenol red-fl-D-galactopyranoside based colorimetric analysis relative to control; assay type: functional
# [2] = Cytotoxicity against rat 3T3 cells assessed as reduction in cell viability incubated for 72 hrs by alamar blue assay; assay type: ADME, cell-based; details: NIH3T3, 72 h
# [3] = tested on: Trypanosoma cruzi; assay: Antitrypanosomal activity against Trypanosoma cruzi Tulahuen strain C2C4 amastigotes infected in […] cells assessed as reduction in parasite growth incubated for 48 hrs by chlorophenol red-fl-D-galactopyranoside based colorimetric analysis; assay type: functional, organism-based; details: for IC50: Tulahuen strain C2C4, NIH3T3, 48 h; for IC90: Tulahuen strain C2C4, NIH3T3, time 48 hrs
# [4] = Metabolic stability in human liver microsomes assessed as parent compound remaining incubated for 1 hr; assay type: ADME, Microsome; details: read-out: Stabilty
# Method in brief: (§1)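 Pooled human or CD-1 mouse liver microsomes at 0.4 mg/mL microsomal protein. Percent parent remaining after 1 h incubation.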
# [5] = Inhibition of Trypanosoma cruzi Tulahuen C4 strain CYP51 expressed in Escherichia coli by fluorescence based assay
# [6] = tested on: Trypanosoma cruzi; assay: Antitrypanosomal activity against Trypanosoma cruzi Tulahuen strain C2C4 amastigotes infected in rat L6 cells assessed as inhibition of parasite growth incubated for 96 hrs by chlorophenol red-fl-D-galactopyranoside based colorimetric analysis; assay type: functional, organism-based; details: for IC50: Tulahuen strain C2C4, L6, 96 h; for IC90: Tulahuen strain C2C4, L6, time 96 hrs
# Method in brief: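 Tulahuen strain TcVI T. cruzi expressing β-galactosidase, grown in L6 rat skeletal myoblast host cells. IC50/IC90 growth inhibition. Each value is the mean of ≥2 independent determinations using fresh sample stock.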
# [7] = tested on: L6; assay: Cytotoxicity against rat L6 cells assessed as reduction in cell viability incubated for 72 hrs by alamar blue assay; assay type: ADME, cell-based; details: L6, 72 h
# [8] = Selectivity index, ratio of IC50 for cytotoxicity against rat L6 cells to IC50 for antitrypanosomal activity against Trypanosoma cruzi Tulahuen strain C2C4 amastigotes infected in rat L6 cells
# [9] = Kinetic solubility of compound in water sonicated for 15 mins by HPLC analysis
# [10] = Selectivity index, ratio of IC50 for cytotoxicity against rat 3T3 cells to IC50 for antitrypanosomal activity against Trypanosoma cruzi Tulahuen strain C2C4 amastigotes infected in rat 3T3 cells
# [11] = Metabolic stability in CD-1 mouse liver microsomes assessed as parent compound remaining incubated for 1 hr; assay type: ADME, Microsome; method in brief: as §1
# [12] = tested on: Trypanosoma cruzi; assay: Antitrypanosomal activity against Trypanosoma cruzi amastigotes assessed as inhibition of parasite growth at 10 ug/ml relative to control
# [13] = tested on: Trypanosoma cruzi; assay: Antitrypanosomal activity against bloodstream trypomastigotes form of Trypanosoma cruzi CL Brener infected in BALB/c mouse assessed as reduction in parasitemia at 100 mg/kg, po qd administered for 5 days starting from day 114 post infection followed by cyclophosphamide induced immunosuppression on days 135, 139 and 143 post infection and measured for 149 days by bioluminescence analysis; assay type: functional, organism-based; details: time 5.0 day
# Method in brief: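 Female BALB/c mice, 8 weeks old, ~18 g, 5 per group. Infected i.p. with 10^3 bloodstream trypomastigotes of bioluminescent CL Brener (pTRIX2-RE9h). From day 114 p.i., oral dosing once daily for 5 days: reference drugs at 100 mg/kg in HPMC-SV with 5% DMSO, PEG400 vehicle at 50 mg/kg. Cyclophosphamide 200 mg/kg i.p. on days 135, 139 and 143. Final imaging day 149. Ex vivo organ bioluminescence days 149-151.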
# [14] = Half life in human liver microsomes incubated for 60 mins
Structure (SMILES),IC50 [3] [µM],IC90 [3] [µM],IC50 [6] [µM],IC90 [6] [µM],%max [1] [%],IC50 [2] [µM],IC50 [5] [µM],IC50 [7] [µM],selectivity ratio [8],further results
O=[N+]([O-])c1cn2c(n1)OC(COc1ccc(-c3ccc(OC(F)(F)F)cc3)nc1)CC2 (stereo not given),,,,,100,,,,,
O=[N+]([O-])c1cn2c(n1)OC[C@H](OCc1ccc(-c3ccc(C(F)(F)F)cc3Cl)cc1)C2,0.28,0.41,0.25,0.71,100,> 37,7.6,29,116,remaining at 1 h [4]: 76%; solubility kinetic at 0.25 h [9]: < 0.1 µg/mL; selectivity ratio ([10]; 3T3 cells): > 132; remaining at 1 h [11]: 83%
O=[N+]([O-])c1cn2c(n1)OC[C@@H](OCc1ccc(-c3ccc(OC(F)(F)F)cc3Cl)cc1)C2,,,5.7,> 10,,,,19,3.3,
O=[N+]([O-])c1cn2c(n1)OC(COc1ncc(-c3ccc(OC(F)(F)F)cc3)cn1)CC2 (stereo not given),,,0.053,0.33,,,,19,358,
O=C(Cn1ccnc1[N+](=O)[O-])NCc1ccccc1 [BENZNIDAZOLE],12,37,,,101,> 127,> 10,,,Activity [13]: Active; selectivity ratio ([10]; 3T3 cells): > 11
CC1(COc2ccc(OC(F)(F)F)cc2)CCn2cc([N+](=O)[O-])nc2S1(=O)=O (stereo not given),1.3,3,0.7,1.6,101,> 37,> 10,> 100,> 143,remaining at 1 h [4]: 88%; solubility kinetic at 0.25 h [9]: 1.1 µg/mL; selectivity ratio ([10]; 3T3 cells): > 28; remaining at 1 h [11]: 76%
O=[N+]([O-])c1cn2c(n1)OC[C@@H](OCc1ccc(-c3ccc(C(F)(F)F)cc3Cl)cn1)C2,,,4.8,> 10,,,,57,12,
O=[N+]([O-])c1cn2c(n1)OC[C@H](OCc1ccc(-c3ccccc3)cc1)C2,,,2.7,,,,,,,
CSc1ccc(OCc2ncc([N+](=O)[O-])n2C)cc1,,,,,,,,,,Activity [13]: Active

# Now from value to compound, other results behind:
IC50 [3] [µM],IC90 [3] [µM],IC50 [6] [µM],IC90 [6] [µM],Structure (SMILES),%max [1] [%],IC50 [2] [µM],IC50 [5] [µM],IC50 [7] [µM],selectivity ratio [8],further results
,,0.21,6.7,O=[N+]([O-])c1cn2c(n1)OC(COc1cnc(-c3ccc(OC(F)(F)F)cc3)cn1)CC2 (stereo not given),,,,> 100,> 476,
,,> 10,> 10,O=[N+]([O-])c1cn2c(n1)OC[C@@H](OCc1cccc(-c3cccc(OC(F)(F)F)c3)c1)C2,,,,13,,inhibition at 10 µg/mL [12]: 65%
,,60,,O=[N+]([O-])c1cn2c(n1)OC[C@@H](OCc1ccc(-c3ccccc3)cc1)C2,,,,,,
2,16,,,CSc1cnc2n1CC(C)(COc1ccc(OC(F)(F)F)cc1)O2 (stereo not given),93,> 73,> 10,,,selectivity ratio ([10]; 3T3 cells): > 37
,,0.035,0.089,O=[N+]([O-])c1cn2c(n1)[S+]([O-])CC(OCc1ccc(COc3ccccc3)cc1)C2 (stereo not given),,,,> 100,> 2860,inhibition at 10 µg/mL [12]: 89%; solubility kinetic at 0.25 h [9]: 0.44 µg/mL; half-life at 1 h [14]: 2.6 h
2.1,4.6,,,CC1CS(=O)(=O)CCN1/N=C/c1ccc([N+](=O)[O-])o1 (stereo not given) [NIFURTIMOX],99,> 127,> 10,,,Activity [13]: Active; selectivity ratio [10]: > 60
,,0.047,0.13,O=[N+]([O-])c1nc2n(n1)C[C@H](OCc1ccc(OCc3ccccc3)cc1)CO2,,,,> 100,> 2130,inhibition at 10 µg/mL [12]: 12%; solubility kinetic at 0.25 h [9]: 0.18 µg/mL
,,1.2,,O=[N+]([O-])c1cn2c(n1)OCC(OCc1ccc(OCc3ccccc3)cc1)C2 (stereo not given),,,,,,
1.7,4.1,,,CC1(COc2ccc(OC(F)(F)F)cc2)Cn2c(Br)cnc2O1 (stereo not given),87,> 73,0.53,,,selectivity ratio ([10]; 3T3 cells): > 43

# From ChEMBL document CHEMBL4706606, “Re-evaluating pretomanid analogues for Chagas disease: Hit-to-lead studies reveal both in vitro and in vivo trypanocidal efficacy” (Eur J Med Chem, 2020)
